Measured values published in ChEMBL document CHEMBL1649247, “Fluoroquinolone resistance in Mycobacterium tuberculosis and mutations in gyrA and gyrB” (2009).
Values after ≈ are worked out from the molar mass of the structure shown. Active and inactive are the calls of the source. No cut-off for these calls is given here.

Experiments:
[1] = tested on: Mycobacterium tuberculosis; test: Antimycobacterial activity against multidrug-resistant Mycobacterium tuberculosis 01-1647 harboring gyrA Ala90Val mutant gene assessed as microbial susceptibility by agar proportion method; format: functional, organism-based
In short: (§1)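 Clinical isolates freshly subcultured on Löwenstein-Jensen medium, held at 37°C no longer than 4 weeks. Fluoroquinolone stocks 1 mg/ml in 0.1 N NaOH, filter sterilized, kept at −20°C under 2 months. Standard proportion method on 7H11 agar; breakpoints 2 mg/liter ofloxacin, 0.5 mg/liter moxifloxacin and gatifloxacin; scored susceptible or resistant.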

[2] = tested on: Mycobacterium tuberculosis; test: Antimycobacterial activity against multidrug-resistant Mycobacterium tuberculosis 08-0785 harboring gyrA Ala90Val mutant gene assessed as microbial susceptibility by agar proportion method; format: functional, organism-based
In short: (§2)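 Clinical isolates freshly subcultured on Löwenstein-Jensen medium at 37°C for no more than 4 weeks. Susceptibility by standard proportion method on 7H11 agar at breakpoints of 2 mg/liter ofloxacin and 0.5 mg/liter moxifloxacin and gatifloxacin. Drug stocks 1 mg/ml in 0.1 N NaOH, filter sterilized, held at −20°C under 2 months. Isolates scored susceptible or resistant.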

[3] = tested on: Mycobacterium tuberculosis; test: Antimycobacterial activity against multidrug-resistant Mycobacterium tuberculosis 08-0779 assessed as microbial susceptibility by agar proportion method; format: functional, organism-based; in short: as §2
[4] = tested on: Mycobacterium tuberculosis; test: Antimycobacterial activity against multidrug-resistant Mycobacterium tuberculosis 04-0519 harboring gyrA Ala90Val and Asp94Asn mutant gene assessed as microbial susceptibility by agar proportion method; format: functional, organism-based; in short: as §2
[5] = tested on: Mycobacterium tuberculosis; test: Antimycobacterial activity against multidrug-resistant Mycobacterium tuberculosis 01-1647 harboring gyrA Ala90Val mutant gene by resazurin microtiter assay; format: functional
In short: (§3)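 Isolates taken from fresh Löwenstein-Jensen subcultures grown at 37°C for at most 4 weeks. Drug stocks 1 mg/ml in 0.1 N NaOH, filter sterilized, stored at −20°C less than 2 months. MIC read by resazurin microtiter assay following a previously described protocol.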

[6] = tested on: Mycobacterium tuberculosis; test: Antimycobacterial activity against multidrug-resistant Mycobacterium tuberculosis 08-0777 by resazurin microtiter assay; format: functional
In short: (§4)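 MIC was read by resazurin microtiter assay against ofloxacin, moxifloxacin and gatifloxacin. Isolates were used as fresh Löwenstein-Jensen subcultures kept at 37°C for no longer than 4 weeks.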

[7] = tested on: Mycobacterium tuberculosis; test: Antimycobacterial activity against multidrug-resistant Mycobacterium tuberculosis 01-2834 by agar proportion method; format: functional, organism-based; in short: as §1
[8] = tested on: Mycobacterium tuberculosis; test: Antimycobacterial activity against multidrug-resistant Mycobacterium tuberculosis 08-0810 harboring gyrA Asp94Tyr mutant gene assessed as microbial susceptibility by agar proportion method; format: functional, organism-based; in short: as §2
[9] = tested on: Mycobacterium tuberculosis; test: Antimycobacterial activity against Mycobacterium tuberculosis 08-0771 harboring gyrA putative promoter mutant gene by resazurin microtiter assay; format: functional; in short: as §3
[10] = tested on: Mycobacterium tuberculosis; test: Antimycobacterial activity against multidrug-resistant Mycobacterium tuberculosis 08-0746 by resazurin microtiter assay; format: functional; in short: as §4
[11] = tested on: Mycobacterium tuberculosis; test: Antimycobacterial activity against Mycobacterium tuberculosis 08-0815 harboring gyrA Thr80Ala and Ala90Gly mutant gene assessed as microbial susceptibility by agar proportion method; format: functional, organism-based; in short: as §1
[12] = tested on: Mycobacterium tuberculosis; test: Antimycobacterial activity against multidrug-resistant Mycobacterium tuberculosis 08-0757 harboring gyrA Ala90Val mutant gene assessed as microbial susceptibility by agar proportion method; format: functional, organism-based; in short: as §2
[13] = tested on: Mycobacterium tuberculosis; test: Antimycobacterial activity against multidrug-resistant Mycobacterium tuberculosis 08-0797 harboring gyrA Ala90Val mutant gene assessed as microbial susceptibility by agar proportion method; format: functional, organism-based; in short: as §2
[14] = tested on: Mycobacterium tuberculosis; test: Antimycobacterial activity against multidrug-resistant Mycobacterium tuberculosis 08-0790 harboring gyrA Ala90Val mutant gene by resazurin microtiter assay; format: functional; in short: as §4
[15] = tested on: Mycobacterium tuberculosis; test: Antimycobacterial activity against multidrug-resistant Mycobacterium tuberculosis 08-0791 harboring gyrA Ala90Val mutant gene assessed as microbial susceptibility by agar proportion method; format: functional, organism-based; in short: as §2
[16] = tested on: Mycobacterium tuberculosis; test: Antimycobacterial activity against Mycobacterium tuberculosis 08-0815 harboring gyrA Thr80Ala and Ala90Gly mutant gene by resazurin microtiter assay; format: functional; in short: as §3
[17] = tested on: Mycobacterium tuberculosis; test: Antimycobacterial activity against Mycobacterium tuberculosis 08-0769 harboring gyrA putative promoter mutant gene by resazurin microtiter assay; format: functional; in short: as §3
[18] = tested on: Mycobacterium tuberculosis; test: Antimycobacterial activity against multidrug-resistant Mycobacterium tuberculosis 08-0794 harboring gyrA Thr80Ala mutant gene by resazurin microtiter assay; format: functional; in short: as §4
[19] = tested on: Mycobacterium tuberculosis; test: Antimycobacterial activity against multidrug-resistant Mycobacterium tuberculosis 01-0172 harboring gyrA Asp94Ala mutant gene by resazurin microtiter assay; format: functional; in short: as §3
[20] = tested on: Mycobacterium tuberculosis; test: Antimycobacterial activity against Mycobacterium tuberculosis 08-0773 harboring gyrA Pro8Ala mutant gene assessed as microbial susceptibility by agar proportion method; format: functional, organism-based; in short: as §1
[21] = tested on: Mycobacterium tuberculosis; test: Antimycobacterial activity against multidrug-resistant Mycobacterium tuberculosis 01-0930 harboring gyrA Ala90Val mutant gene by resazurin microtiter assay; format: functional; in short: as §3
[22] = tested on: Mycobacterium tuberculosis; test: Antimycobacterial activity against multidrug-resistant Mycobacterium tuberculosis 02-0319 harboring gyrA Asp94Ala mutant gene assessed as microbial susceptibility by agar proportion method; format: functional, organism-based; in short: as §1
[23] = tested on: Mycobacterium tuberculosis; test: Antimycobacterial activity against multidrug-resistant Mycobacterium tuberculosis 99-1914 harboring gyrA Asp94Gly mutant gene assessed as microbial susceptibility by agar proportion method; format: functional, organism-based; in short: as §2
[24] = tested on: Mycobacterium tuberculosis; test: Antimycobacterial activity against Mycobacterium tuberculosis 00-0715 harboring gyrA Ala90Val mutant gene assessed as microbial susceptibility by agar proportion method; format: functional, organism-based; in short: as §1
[25] = tested on: Mycobacterium tuberculosis; test: Antimycobacterial activity against multidrug-resistant Mycobacterium tuberculosis 08-0785 harboring gyrA Ala90Val mutant gene by resazurin microtiter assay; format: functional; in short: as §4
[26] = tested on: Mycobacterium tuberculosis; test: Antimycobacterial activity against multidrug-resistant Mycobacterium tuberculosis 08-0779 by resazurin microtiter assay; format: functional; in short: as §4
[27] = tested on: Mycobacterium tuberculosis; test: Antimycobacterial activity against multidrug-resistant Mycobacterium tuberculosis 04-0519 harboring gyrA Ala90Val and Asp94Asn mutant gene by resazurin microtiter assay; format: functional; in short: as §4
[28] = tested on: Mycobacterium tuberculosis; test: Antimycobacterial activity against Mycobacterium tuberculosis 08-0773 harboring gyrA Pro8Ala mutant gene by resazurin microtiter assay; format: functional; in short: as §3
[29] = tested on: Mycobacterium tuberculosis; test: Antimycobacterial activity against Mycobacterium tuberculosis 04-0649 harboring gyrA Asp94Asn mutant gene assessed as microbial susceptibility by agar proportion method; format: functional, organism-based; in short: as §1
[30] = tested on: Mycobacterium tuberculosis; test: Antimycobacterial activity against multidrug-resistant Mycobacterium tuberculosis 08-0791 harboring gyrA Ala90Val mutant gene by resazurin microtiter assay; format: functional; in short: as §4
[31] = tested on: Mycobacterium tuberculosis; test: Antimycobacterial activity against Mycobacterium tuberculosis 00-0715 harboring gyrA Ala90Val mutant gene by resazurin microtiter assay; format: functional; in short: as §3
[32] = tested on: Mycobacterium tuberculosis; test: Antimycobacterial activity against Mycobacterium tuberculosis 08-0787 harboring gyrA Asp94His mutant gene assessed as microbial susceptibility and deletion of codons 678 and 679 in gyrB mutant gene assessed as microbial susceptibility by agar proportion method; format: functional, organism-based; in short: as §1
[33] = tested on: Mycobacterium tuberculosis; test: Antimycobacterial activity against Mycobacterium tuberculosis 08-0787 harboring gyrA Asp94His mutant gene and deletion of codons 678 and 679 in gyrB mutant gene by resazurin microtiter assay; format: functional; in short: as §3
[34] = tested on: Mycobacterium tuberculosis; test: Antimycobacterial activity against multidrug-resistant Mycobacterium tuberculosis 08-0744 harboring gyrA Asp94Tyr mutant gene assessed as microbial susceptibility by agar proportion method; format: functional, organism-based; in short: as §2
[35] = tested on: Mycobacterium tuberculosis; test: Antimycobacterial activity against Mycobacterium tuberculosis 02-1975 harboring gyrA Asp94Gly mutant gene assessed as microbial susceptibility by agar proportion method; format: functional, organism-based; in short: as §1
[36] = tested on: Mycobacterium tuberculosis; test: Antimycobacterial activity against multidrug-resistant Mycobacterium tuberculosis 08-0794 harboring gyrA Thr80Ala mutant gene assessed as microbial susceptibility by agar proportion method; format: functional, organism-based; in short: as §2
[37] = tested on: Mycobacterium tuberculosis; test: Antimycobacterial activity against multidrug-resistant Mycobacterium tuberculosis 02-1234 harboring gyrA Asn533Thr gyrB mutant gene assessed as microbial susceptibility by agar proportion method; format: functional, organism-based; in short: as §1

| Compound | Activity [1] | Activity [2] | Activity [3] | Activity [4] | MIC [5] [µg/mL] | MIC [6] [µg/mL] | Activity [7] | Activity [8] | MIC [9] | MIC [10] [µg/mL] | Activity [11] | Activity [12] | Activity [13] | MIC [14] [µg/mL] | Activity [15] | MIC [16] | MIC [17] | MIC [18] | MIC [19] [µg/mL] | Activity [20] | other results |
| --- | --- | --- | --- | --- | --- | --- | --- | --- | --- | --- | --- | --- | --- | --- | --- | --- | --- | --- | --- | --- | --- |
| COc1c(N2CCNC(C)C2)c(F)cc2c(=O)c(C(=O)O)cn(C3CC3)c12 (stereo unspecified) [GATIFLOXACIN] | inactive | inactive | Active | inactive | 0.5 (≈ 1.33 µM) | ≤ 0.062 | inactive | inactive | 0.125 µg/mL (≈ 0.333 µM) | ≤ 0.062 | Active | inactive | inactive | 0.5 (≈ 1.33 µM) | inactive | <=0.062 mg/L | 0.125 µg/mL (≈ 0.333 µM) | <=0.062 mg/L | 0.25 (≈ 0.666 µM) | Active | MIC [21]: 0.5 µg/mL (≈ 1.33 µM); Activity [22]: inactive; Activity [23]: inactive; Activity [24]: inactive; MIC [25]: 1 µg/mL (≈ 2.66 µM); MIC [26]: ≤ 0.062 µg/mL; MIC [27]: >4 µg/mL; MIC [28]: <=0.062 mg/L; Activity [29]: inactive; MIC [30]: 0.25 µg/mL (≈ 0.666 µM); MIC [31]: 0.5 µg/mL (≈ 1.33 µM); Activity [32]: inactive; MIC [33]: 1 µg/mL (≈ 2.66 µM); Activity [34]: inactive; Activity [35]: inactive; Activity [36]: Active; Activity [37]: inactive |
| CC1COc2c(N3CCN(C)CC3)c(F)cc3c(=O)c(C(=O)O)cn1c23 (stereo unspecified) [OFLOXACIN] | inactive | inactive | Active | inactive | 4 (≈ 11.1 µM) | 0.5 (≈ 1.38 µM) | inactive | inactive | 1 µg/mL (≈ 2.77 µM) | 0.5 (≈ 1.38 µM) | Active | inactive | inactive | 4 (≈ 11.1 µM) | inactive | <=0.25 mg/L | 1 µg/mL (≈ 2.77 µM) | 0.5 µg/mL (≈ 1.38 µM) | 4 (≈ 11.1 µM) | Active | MIC [21]: 4 µg/mL (≈ 11.1 µM); Activity [22]: inactive; Activity [23]: inactive; Activity [24]: inactive; MIC [25]: 8 µg/mL (≈ 22.1 µM); MIC [26]: 0.5 µg/mL (≈ 1.38 µM); MIC [27]: >32 µg/mL; MIC [28]: 0.5 µg/mL (≈ 1.38 µM); Activity [29]: inactive; MIC [30]: 4 µg/mL (≈ 11.1 µM); MIC [31]: 4 µg/mL (≈ 11.1 µM); Activity [32]: inactive; MIC [33]: 4 µg/mL (≈ 11.1 µM); Activity [34]: inactive; Activity [35]: inactive; Activity [36]: Active; Activity [37]: Active |
| COc1c(N2C[C@@H]3CCCN[C@@H]3C2)c(F)cc2c(=O)c(C(=O)O)cn(C3CC3)c12 [MOXIFLOXACIN] | inactive | inactive | Active | inactive | 0.5 (≈ 1.25 µM) | ≤ 0.125 | inactive | inactive | <=0.125 mg/L | ≤ 0.125 | Active | inactive | inactive | 1 (≈ 2.49 µM) | inactive | <=0.125 mg/L | <=0.125 mg/L | <=0.125 mg/L | 0.5 (≈ 1.25 µM) | Active | MIC [21]: 0.5 µg/mL (≈ 1.25 µM); Activity [22]: inactive; Activity [23]: inactive; Activity [24]: inactive; MIC [25]: 2 µg/mL (≈ 4.98 µM); MIC [26]: ≤ 0.125 µg/mL; MIC [27]: >8 µg/mL; MIC [28]: <=0.125 mg/L; Activity [29]: inactive; MIC [30]: 0.5 µg/mL (≈ 1.25 µM); MIC [31]: 0.5 µg/mL (≈ 1.25 µM); Activity [32]: inactive; MIC [33]: 2 µg/mL (≈ 4.98 µM); Activity [34]: inactive; Activity [35]: inactive; Activity [36]: Active; Activity [37]: inactive |
